≈ marks a conversion by molar mass, not a printed value.
How the values were obtained:
[1] = target: Voltage-gated inwardly rectifying potassium channel KCNH2 (Homo sapiens, UniProt Q12809); assay: Inhibition of human ERG
[2] = system: Staphylococcus aureus; assay: Antibacterial activity against Staphylococcus aureus 3527 assessed as reduction in bacterial growth by CLSI based broth microdilution method; type: functional
Method in brief: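 Host is a multidrug-resistant MRSA clinical isolate (formerly 1095), the parent of an isogenic D83N gyrase mutant. MIC was read by CLSI broth microdilution and reported in µg/mL.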

[3] = system: Enterococcus faecium; assay: Antibacterial activity against Vancomycin-susceptible Enterococcus faecium DRL-4193 assessed as reduction in bacterial growth by CLSI based broth microdilution method; type: functional
[4] = system: Staphylococcus aureus; assay: Antibacterial activity against Staphylococcus aureus USA300 assessed as reduction in bacterial growth by CLSI based broth microdilution method; type: functional
[5] = system: Staphylococcus aureus; assay: Selectivity index, ratio of IC50 for inhibition of Staphylococcus aureus topoisomerase IV to IC50 for inhibition of Staphylococcus aureus DNA gyrase
Method in brief: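 Ratio of S. aureus TopoIV IC50 to S. aureus DNA gyrase IC50, both from gel-based assays. TopoIV read-out was inhibition of decatenation; gyrase read-out was inhibition of supercoiling.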

[6] = system: Staphylococcus aureus; assay: Selectivity index, fold shift in MIC between parent and mutant; type: functional
Method in brief: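 MICs by CLSI broth microdilution in µg/mL against multidrug-resistant MRSA isolate 3527 (formerly 1095) and its isogenic NBTI-resistant daughter strain carrying a gyrase D83N substitution. Value is the fold shift in MIC between parent and mutant.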

[7] = Inhibition of Staphylococcus aureus DNA gyrase using relaxed pBR322 DNA as substrate incubated for 30 mins by agarose gel electrophoresis method
[8] = system: Streptococcus pyogenes; assay: Antibacterial activity against Streptococcus pyogenes LSI-1235 assessed as reduction in bacterial growth by CLSI based broth microdilution method; type: functional
[9] = system: Enterococcus faecium; assay: Antibacterial activity against Vancomycin-resistant Enterococcus faecium LSI-3340 assessed as reduction in bacterial growth by CLSI based broth microdilution method; type: functional
[10] = system: Streptococcus pneumoniae; assay: Antibacterial activity against penicillin-resistant Streptococcus pneumoniae LSI-4246 assessed as reduction in bacterial growth by CLSI based broth microdilution method; type: functional
[11] = system: Enterococcus faecalis; assay: Antibacterial activity against Enterococcus faecalis ATCC 29212 assessed as reduction in bacterial growth by CLSI based broth microdilution method; type: functional
[12] = system: Staphylococcus aureus; assay: Antibacterial activity against Staphylococcus aureus ATCC 29213 assessed as reduction in bacterial growth by CLSI based broth microdilution method; type: functional
[13] = system: Streptococcus pneumoniae; assay: Antibacterial activity against penicillin-susceptible Streptococcus pneumoniae LSI-4234 assessed as reduction in bacterial growth by CLSI based broth microdilution method; type: functional
[14] = system: Staphylococcus aureus; assay: Antibacterial activity against Staphylococcus aureus harboring DNA gyrase D83N mutant assessed as reduction in bacterial growth by CLSI based broth microdilution method; type: functional
Method in brief: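 MIC against an isogenic NBTI-resistant daughter strain carrying a D83N substitution in DNA gyrase, originally selected under NBTI pressure from multidrug-resistant MRSA isolate 3527. CLSI broth microdilution was used, with values in µg/mL.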

[15] = system: Staphylococcus aureus; assay: Antibacterial activity against cystic fibrosis patient isolate Staphylococcus aureus assessed as reduction in bacterial growth by CLSI based broth microdilution method; type: functional
[16] = Inhibition of Staphylococcus aureus topoisomerase IV using kDNA as substrate incubated for 30 mins by gel electrophoresis analysis
[17] = system: Staphylococcus aureus; assay: Antibacterial activity against methicillin-resistant Staphylococcus aureus DRL-3161 assessed as reduction in bacterial growth by CLSI based broth microdilution method; type: functional

Chain of Voltage-gated inwardly rectifying potassium channel KCNH2 (Q12809 whole entry): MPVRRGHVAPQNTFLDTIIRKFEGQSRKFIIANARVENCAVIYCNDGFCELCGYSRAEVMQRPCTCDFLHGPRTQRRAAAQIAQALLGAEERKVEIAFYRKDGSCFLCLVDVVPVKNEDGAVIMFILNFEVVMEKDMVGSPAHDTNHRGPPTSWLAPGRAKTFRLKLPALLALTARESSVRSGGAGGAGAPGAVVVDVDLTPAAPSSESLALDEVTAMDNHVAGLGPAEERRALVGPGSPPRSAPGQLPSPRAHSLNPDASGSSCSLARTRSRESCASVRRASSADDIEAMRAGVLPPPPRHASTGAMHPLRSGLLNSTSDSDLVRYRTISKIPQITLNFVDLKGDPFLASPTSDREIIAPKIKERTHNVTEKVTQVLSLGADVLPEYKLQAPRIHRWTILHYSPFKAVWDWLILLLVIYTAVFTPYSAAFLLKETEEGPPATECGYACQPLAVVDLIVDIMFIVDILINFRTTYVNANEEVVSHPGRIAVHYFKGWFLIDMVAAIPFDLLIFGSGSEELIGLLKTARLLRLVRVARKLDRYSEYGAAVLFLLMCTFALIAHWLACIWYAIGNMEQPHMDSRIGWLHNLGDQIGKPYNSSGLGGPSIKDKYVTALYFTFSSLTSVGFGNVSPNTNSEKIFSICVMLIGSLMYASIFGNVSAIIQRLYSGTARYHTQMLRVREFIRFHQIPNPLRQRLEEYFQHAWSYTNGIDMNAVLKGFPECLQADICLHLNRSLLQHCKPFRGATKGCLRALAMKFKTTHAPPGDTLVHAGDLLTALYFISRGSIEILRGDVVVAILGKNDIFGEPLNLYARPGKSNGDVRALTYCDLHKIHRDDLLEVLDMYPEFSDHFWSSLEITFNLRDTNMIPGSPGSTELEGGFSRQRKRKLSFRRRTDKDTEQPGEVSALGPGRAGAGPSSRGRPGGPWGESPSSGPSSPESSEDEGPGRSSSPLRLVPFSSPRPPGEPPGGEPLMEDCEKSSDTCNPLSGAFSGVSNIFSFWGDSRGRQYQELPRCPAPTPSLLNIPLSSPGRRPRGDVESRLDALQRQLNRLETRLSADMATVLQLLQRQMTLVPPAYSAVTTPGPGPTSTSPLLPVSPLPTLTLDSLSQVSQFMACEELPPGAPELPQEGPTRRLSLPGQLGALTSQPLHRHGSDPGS

SMILES	IC50 [1] [nM]	MIC [2] [µg/mL]	MIC [4] [µg/mL]	Ratio [6]	IC50 [7] [nM]	MIC [12] [µg/mL]	MIC [14] [µg/mL]	MIC [15] [µg/mL]	IC50 ([16]; read-out: IC50) [nM]	also measured
COc1ccc2ncc(F)c(CC[C@]3(O)CC[C@H](NCc4ccc(Cl)c(Cl)c4)CC3)c2n1	3800	–	–	–	–	–	–	–	–	–
COc1ccc2ncc(F)c(CC[C@H]3OC[C@H](NCc4cc5c(cn4)OCCO5)CO3)c2n1	15000	–	–	–	–	–	–	–	–	–
COc1ccc2ncc(F)c(CC[C@H]3OC[C@H](NCc4ccc5c(c4)OCCO5)CO3)c2n1	8000	≤ 0.25	0.125 (≈ 0.274 µM)	> 16	30	< 0.25	4 (≈ 8.78 µM)	0.25 (≈ 0.549 µM)	1000	MIC [3]: 0.12 µg/mL (≈ 0.263 µM); Ratio IC50 [5]: 33; MIC [8]: ≤ 0.06 µg/mL; MIC [9]: 0.12 µg/mL (≈ 0.263 µM); MIC [10]: ≤ 0.06 µg/mL; MIC [11]: 0.5 µg/mL (≈ 1.1 µM); MIC [13]: 0.25 µg/mL (≈ 0.549 µM); MIC [17]: ≤ 0.06 µg/mL
COc1ccc2ncc(F)c(CC[C@@]3(O)CO[C@@H]4[C@@H](NCc5ccc(C)cc5)CO[C@@H]43)c2n1	–	2 (≈ 4.41 µM)	2 (≈ 4.41 µM)	8	180	1 (≈ 2.21 µM)	16 (≈ 35.3 µM)	2 (≈ 4.41 µM)	7500	Ratio IC50 [5]: 42
COc1ccc2ncc(F)c(CC[C@]3(O)CC[C@@H](NCc4ccc5c(c4)OCCO5)CC3)c2n1	2200	–	–	–	–	–	–	–	–	–
COc1ccc2ncc(F)c(CC[C@@]3(O)CO[C@@H]4[C@@H](NCc5ccc6c(c5)OCCO6)CO[C@@H]43)c2n1	20000	1 (≈ 2.01 µM)	1 (≈ 2.01 µM)	4	200	0.5 (≈ 1 µM)	4 (≈ 8.04 µM)	1 (≈ 2.01 µM)	2600	Ratio IC50 [5]: 13
COc1ccc2nccc(CC[C@@]3(O)CO[C@@H]4[C@@H](NCc5ccc6c(c5)OCCO6)CO[C@@H]43)c2c1	–	–	16 (≈ 33.4 µM)	–	–	16 (≈ 33.4 µM)	–	16 (≈ 33.4 µM)	–	–
COc1ccc2ncc(F)c(CC[C@]3(O)CC[C@H](NCc4ccc5c(c4)OCCO5)CC3)c2n1	2300	–	–	–	–	–	–	–	–	–
COc1ccc2ncc(F)c(CC[C@H]3OC[C@H](NCc4ccc(Cl)c(Cl)c4)CO3)c2n1	7900	–	–	–	–	–	–	–	–	–
COc1ccc2nccc(CC[C@@]3(O)CO[C@@H]4[C@@H](NCc5ccccc5)CO[C@@H]43)c2c1	–	–	> 8	–	–	> 8	–	> 8	–	–
COc1ccc2ncc(F)c(CC[C@@]3(O)CO[C@@H]4[C@@H](NCc5ccc6c(n5)NC(=O)CO6)CO[C@@H]43)c2n1	12000	1 (≈ 1.95 µM)	1 (≈ 1.95 µM)	8	540	2 (≈ 3.91 µM)	8 (≈ 15.6 µM)	2 (≈ 3.91 µM)	–	IC50 [16]: Not Active
COc1ccc2ncc(F)c(CC[C@@]3(O)CO[C@@H]4[C@@H](NCc5ccc(Cl)c(Cl)c5)CO[C@@H]43)c2n1	–	0.25 (≈ 0.492 µM)	0.5 (≈ 0.984 µM)	–	200	≤ 0.25	4 (≈ 7.87 µM)	0.5 (≈ 0.984 µM)	2900	–
COc1ccc2nccc(CC[C@@]3(O)CO[C@@H]4[C@@H](NCc5ccc(C)cc5)CO[C@@H]43)c2c1	–	–	> 8	–	–	> 8	–	> 8	–	–

Reference: ChEMBL document CHEMBL4765317, “Novel bacterial topoisomerase inhibitors derived from isomannide” (Eur J Med Chem, 2020)
